Test [1] is described as follows: Cytotoxicity against human MDA231 cells by MTT assay. Format: functional, cell-based. Conditions: MDA-MB-231. Summed up:
(§1)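 MTT read-out following Mosmann's method; IC50 for each cell line derived from four individual observations.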

The test system of a further test is HeLa. Briefly: Cytotoxicity against human HeLa cells by MTT assay. It counts as functional, cell-based. An outline of the steps: as §1
Test [2] concerns Staphylococcus aureus. Put plainly: Antimicrobial activity against Staphylococcus aureus MLS16 MTCC 96 by microtiter broth dilution method. Format: functional. Particulars: MLS16 MTCC 2940, in the assay text read “MTCC 2940” for “MTCC 96”. An outline of the steps: (§2)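 MIC determined by microtiter broth dilution, with neomycin as the reference control; each organism's value derived from four individual observations.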

The subject of test [3] is Staphylococcus aureus. Briefly: Antimicrobial activity against Staphylococcus aureus MTCC 96 by microtiter broth dilution method. It counts as functional. Summed up: as §2
The subject of the next test is MCF7. Put plainly: Cytotoxicity against human MCF7 cells by MTT assay. Format: functional, cell-based. An outline of the steps:
(§3)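 MTT assay following Mosmann's method. Each IC50 was derived from four individual observations for each cell line.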

The test system of another test is Bacillus subtilis. Briefly: Antimicrobial activity against Bacillus subtilis MTCC 121 by microtiter broth dilution method. Format: functional. Summed up:
as §2

A short description of test [4]: Cytotoxicity against mouse Neuro2a cells by MTT assay. It counts as functional, cell-based. Conditions: N2a. An outline of the steps: as §3
The subject of a further test is A549. Briefly: Cytotoxicity against human A549 cells by MTT assay. Format: functional, cell-based. An outline of the steps: as §1
The next test relates to Escherichia coli. Put plainly: Antimicrobial activity against Escherichia coli MTCC 739 by microtiter broth dilution method. It counts as functional. An outline of the steps: as §2
For another test, the system named is Raoultella planticola. Put plainly: Antimicrobial activity against Klebsiella planticola MTCC 530 by microtiter broth dilution method. Format: functional. An outline of the steps:
as §2

Another test has as its system Pseudomonas aeruginosa. Briefly: Antimicrobial activity against Pseudomonas aeruginosa MTCC 2453 by microtiter broth dilution method. Format: functional. An outline of the steps:
as §2

In brackets after ≈: the same amount, converted by molar mass.

In the case of `COc1cccc2c1C(=O)c1c(O)c3c(c(O)c1C2=O)C[C@@](O)(C(=O)CO)C[C@@H]3O[C@H]1C[C@H](N)[C@H](O)[C@H](C)O1` [DOXORUBICIN], the IC50 (in test [1]; in the test on HeLa) was < 1 µM throughout.

Consider `C[C@H]1C[C@@H]2[C@H](CC[C@](C)(O)/C=C3\[C@H](O)[C@@H](C)C[C@@]3(O)C1=O)C2(C)C` [MULTIFIDANOL], for which the MIC against Staphylococcus aureus [2] was 18.8 mg/L (≈ 55.7 µM); with Staphylococcus aureus [3] it was 18.8 mg/L (≈ 55.7 µM); with Bacillus subtilis, 4.68 mg/L (≈ 13.9 µM); in the test on Escherichia coli it was 4.68 mg/L (≈ 13.9 µM); against Raoultella planticola, 9.37 mg/L (≈ 27.8 µM); in the test on Pseudomonas aeruginosa, 9.37 mg/L (≈ 27.8 µM). Moreover, the IC50 in the test with MCF7 was determined as 6.39 µM; in test [1], 7.04 µM; with HeLa, 15.4 µM; in test [4] it was 6.35 µM; with A549 it was 6.27 µM.

For the molecule `CC1=C[C@@]2(O)C(=O)[C@@H](C)C[C@@H]3[C@H](CC[C@](C)(O)/C=C/2[C@@H]1O)C3(C)C` [MULTIFIDENOL], the MIC in the test with Staphylococcus aureus [2] and with Staphylococcus aureus [3] was 4.68 mg/L (≈ 14 µM) in each case. Moreover, the IC50 was found to be 8.57 µM with MCF7; 5.39 µM in [1]; 7.56 µM in the test with HeLa; 5.6 µM in [4]; 12.5 µM in the test with A549.

Values taken from ChEMBL document CHEMBL1909579, “New bioactive macrocyclic diterpenoids from Jatropha multifida” (Bioorg Med Chem Lett, 2011).
